Laboratory results as given in article PMC3351161 (Nucleic Acids Research, 2012).
Where no end group is shown, it is not given here. [ ]: non-standard residue; d: D form. pT = C[C@@H](OP(=O)(O)O)[C@H](N)C(=O)O

Key:
Mdc1 FHA domain = Mdc1 FHA domain (UniProt Q14676); test: ITC; details: reference: non-phosphorylated Thr-4 peptide; sites T4
Mdc1 M-1, 1-124 = Mdc1 M-1, 1-124 (UniProt Q14676); test: peptide pull-down of purified GST fragment; details: reference: unphosphorylated peptide; sites T4
Mdc1 [1] = target: Mdc1 (UniProt Q14676); test: Strep-Tactin pull-down, SILAC LC-MS/MS; details: reference: wild type FHA fragment; sites T4
Mdc1 1-800 = Mdc1 1-800 (UniProt Q14676); test: anti-Flag co-IP, anti-Myc blot; details: reference: wild type; sites T4
Mdc1 [2] = test: Peptide pull-down from HeLa nuclear extract; type: binding, human; details: peptide coupled to magnetic beads, SDS-PAGE, western blot
RAD50 = test: Peptide pull-down from HeLa nuclear extract; type: binding, human; details: peptide coupled to magnetic beads; band at ∼150 kDa
MRE11 = test: Peptide pull-down from HeLa nuclear extract; type: binding, human; details: peptide coupled to magnetic beads; band at ∼80 kDa
[3] = system: Mdc1 FHA domain (M-1 GST-fragment); test: Phosphopeptide pull-down with GST fragment M-1; type: binding, human; details: bacterially expressed GST-fusion
[4] = system: Mdc1 BRCT domains (M-8 GST-fragment); test: Phosphopeptide pull-down with GST fragment M-8; type: binding, human; details: bacterially expressed GST-fusion
Myc-tagged Mdc1 (1–800) = test: Co-immunoprecipitation of Flag- and Myc-tagged Mdc1; type: cell-based, human; details: transiently transfected 293T cells, anti-Flag IP, anti-Myc immunoblot
In short: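 Human Mdc1 residues 1–800, C-terminally tagged with HA/FLAG or Myc, in a pcDNA3.1(+) vector. HEK 293T cells grown in D-MEM with 10% FCS and streptomycin/penicillin (100 U/ml). Transfected with FuGene 6 or calcium phosphate. Immunoprecipitation on anti-FLAG M2 affinity gel; Myc-tagged partner detected by immunoblot with rabbit polyclonal c-Myc antibody.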

endogenous Mdc1 = test: Co-immunoprecipitation of Flag-tagged Mdc1; type: cell-based, human; details: 293T cells, with or without IR (10 Gy)
In short: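 HEK 293T cells in D-MEM with 10% FCS and streptomycin/penicillin were transfected (FuGene 6 or calcium phosphate) with FLAG-tagged human Mdc1 residues 1–800 in pcDNA3.1(+). IR was given in an X-ray cabinet at 5–10 Gy/min. Complexes were captured on anti-FLAG M2 affinity gel and probed for endogenous Mdc1.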

[5] = system: Mdc1–FHA WT and T4A mutant domains; test: SILAC pull-down, wild-type versus T4A Mdc1–FHA domain after IR; type: binding, human; details: IR-treated cells
In short: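 U2OS cells stably carry a doxycycline-inducible, C-terminally Strep-tagged FHA domain (aa 1–154) or empty plasmid. They are SILAC-labelled (Lys0/Arg0, Lys4/Arg6, Lys8/Arg10) in dialyzed FBS, induced 16 h, then given 10 Gy IR for 30 min. Lysis in pH 7.5 Tris/NP-40 buffer with phosphatase and protease inhibitors, Strep-Tactin capture, pooled eluates on 4–20% SDS-PAGE, in-gel trypsin digestion. Analysis by nano-LC Orbitrap Velos MS and MaxQuant (FDR <1%). Read-out is normalized log2 SILAC ratios; 1:1:1 ratios count as background binders.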

[6] = target: T1, Mdc1 fragment M-1 (amino acids 1–124), GST fusion (human, UniProt Q14676 1-124); test: pull-down
T1 sequence (looked up): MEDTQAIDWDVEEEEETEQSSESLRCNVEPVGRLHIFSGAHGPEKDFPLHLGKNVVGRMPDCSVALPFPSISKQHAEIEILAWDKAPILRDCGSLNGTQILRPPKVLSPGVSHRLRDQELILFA

SEC-MALS = target: the molecule itself; test: SEC-MALS

Sequence of Mdc1 (UniProt Q14676) (Q14676 1-154 T4A): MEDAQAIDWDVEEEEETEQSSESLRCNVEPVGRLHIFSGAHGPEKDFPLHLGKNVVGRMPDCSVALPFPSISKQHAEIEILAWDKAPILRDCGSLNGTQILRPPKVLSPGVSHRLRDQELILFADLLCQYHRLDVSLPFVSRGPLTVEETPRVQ

## Mdc1 Thr-4 motif peptide (from UniProt Q14676) pThr-4 peptide
Mdc1 FHA domain
  binding against the reference: stronger

## Mdc1 1-12 (from UniProt Q14676) pThr-4 peptide
Mdc1 M-1, 1-124
  binding against the reference: stronger

## Mdc1 1-154 (from UniProt Q14676) T4A FHA fragment
Mdc1 [1]
  binding against the reference: weaker

## Mdc1 1-800 (from UniProt Q14676) T4A
Mdc1 1-800
  binding against the reference: weaker

## MED[pT]QAIDWDAE[KBtn] [pThr-4 phosphopeptide]
Mdc1 [2]
  Mdc1 pulled down from HeLa nuclear extract: efficiently pulled down
Mdc1 [2]; listed as phosphopeptide
  Mdc1 pulled down from HeLa nuclear extract: pulled down by the phosphopeptide only
RAD50
  RAD50 pulled down from HeLa nuclear extract: pulled down by the phosphopeptide only
MRE11
  MRE11 pulled down from HeLa nuclear extract: pulled down by the phosphopeptide only
[3]
  binding of FHA domain GST-fusion: bound tightly and specifically
[4]
  binding of C-terminal BRCT-repeat region GST-fusion: no significant interaction detectable

B1: Mdc1 (1–800): tagged N-terminal Mdc1 fragment lacking the BRCT domains (protein)
chain: MEDTQAIDWDVEEEEETEQSSESLRCNVEPVGRLHIFSGAHGPEKDFPLHLGKNVVGRMPDCSVALPFPSISKQHAEIEILAWDKAPILRDCGSLNGTQILRPPKVLSPGVSHRLRDQELILFADLLCQYHRLDVSLPFVSRGPLTVEETPRVQGETQPQRLLLAEDSEEEVDFLSERRMVKKSRTTSSSVIVPESDEEGHSPVLGGLGPPFAFNLNSDTDVEEGQQPATEEASSAARRGATVEAKQSEAEVVTEIQLEKDQPLVKERDNDTKVKRGAGNGVVPAGVILERSQPPGEDSDTDVDDDSRPPGRPAEVHLERAQPFGFIDSDTDAEEERIPATPVVIPMKKRKIFHGVGTRGPGAPGLAHLQESQAGSDTDVEEGKAPQAVPLEKSQASMVINSDTDDEEEVSAALTLAHLKESQPAIWNRDAEEDMPQRVVLLQRSQTTTERDSDTDVEEEELPVENREAVLKDHTKIRALVRAHSEKDQPPFGDSDDSVEADKSSPGIHLERSQASTTVDINTQVEKEVPPGSAIIHIKKHQVSVEGTNQTDVKAVGGPAKLLVVSLEEAWPLHGDCETDAEEGTSLTASVVADVRKSQLPAEGDAGAEWAAAVLKQERAHEVGAQGGPPVAQVEQDLPISRENLTDLVVDTDTLGESTQPQREGAQVPTGREREQHVGGTKDSEDNYGDSEDLDLQATQCFLENQGLEAVQSMEDEPTQAFMLTPPQELGPSHCSFQTTGTLDEPWEVLATQPFCLRESEDSETQPFDTHLEAYGPCLSPPRAIPGDQHPESPVHTEPM
modifications: left off: HA/FLAG on one copy and Myc on the other, C-terminal, kept
Myc-tagged Mdc1 (1–800)
  interaction of Flag-tagged with Myc-tagged Mdc1 (1–800): efficiently interacted
Endogenous Mdc1
  co-immunoprecipitation with endogenous Mdc1: exclusively in extracts prepared from IR-treated cells

B2: RNF95: uncharacterized RING-finger domain protein (protein)
chain: MATSAPLRSLEEEVTCSICLDYLRDPVTIDCGHVFCRSCTTDVRPISGSRPVCPLCKKPFKKENIRPVWQLASLVENIERLKVDKGRQPGEVTREQQDAKLCERHREKLHYYCEDDGKLLCVMCRESREHRPHTAVLMEKAAQPHREKILNHLSTLRRDRDKIQGFQAKGEADILAALKKLQDQRQYIVAEFEQGHQFLREREEHLLEQLAKLEQELTEGREKFKSRGVGELARLALVISELEGKAQQPAAELMQDTRDFLNRYPRKKFWVGKPIARVVKKKTGEFSDKLLSLQRGLREFQGKLLRDLEYKTVSVTLDPQSASGYLQLSEDWKCVTYTSLYKSAYLHPQQFDCEPGVLGSKGFTWGKVYWEVEVEREGWSEDEEEGDEEEEGEEEEEEEEAGYGDGYDDWETDEDEESLGDEEEEEEEEEEEVLESCMVGVARDSVKRKGDLSLRPEDGVWALRLSSSGIWANTSPEAELFPALRPRRVGIALDYEGGTVTFTNAESQELIYTFTATFTRRLVPFLWLKWPGTRLLLRP
[5]
  interaction with wild-type compared to T4A FHA domain (in words): significantly increased in the wild-type compared to T4A FHA domain expressing cells

## MED[pT]QAIDWDVE (peptide, UniProt Q14676 1-12, looked up)
[6]
  binding result: binds

B3: wild-type Mdc1–FHA (27–138) (domain or fragment, human, UniProt Q14676 27-138, looked up)
chain: NVEPVGRLHIFSGAHGPEKDFPLHLGKNVVGRMPDCSVALPFPSISKQHAEIEILAWDKAPILRDCGSLNGTQILRPPKVLSPGVSHRLRDQELILFADLLCQYHRLDVSLP
SEC-MALS
  stoichiometry N: 2
